From article PMC6086215 (Photoacoustics, 2018)

Legend:
[1] = Absolute fluorescence quantum yield; type: physicochemical; conditions: Seronorm vs glucose solution
[2] = In vitro photoacoustic spectra and signal vs concentration in agar phantom; type: physicochemical; conditions: in glucose solution 5.5% and serum; spectra 680–970 nm, step 5 nm
Method in brief: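 Dyes were diluted in 5.5% glucose (plus 5% DMSO for the conjugate) or incubated 1 h at RT in human serum (HSA 47.8 g/L). Samples were loaded in PE-100 tubes in 2% agar phantoms and read at 21 MHz, 40 dB gain, persistence 3, 680–970 nm in 5 nm steps. Signals were normalized to diluted India ink. Peak signal was plotted against concentration and slopes (μM−1) compared. Data are mean ± SD.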

[3] = test system: U-87MG tumors (high αvβ3 expression); experiment: In vivo photoacoustic imaging of tumor uptake, U-87MG xenograft; design: species or system BALB/c nu/nu mice; conditions: U-87MG tumor bearing mice, n = 5/group
[4] = test system: tumor, brain, lung, liver, kidneys, heart and spleen; experiment: Ex vivo optical imaging of harvested organs and tumors; type: in vivo, BALB/c nu/nu mice; conditions: 24 h post-injection, 200 nmol i.v., harvested organs, n = 5/group
Method in brief: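 Nude mice bearing s.c. right-flank xenografts (5 million A431 or 2 million U-87MG cells, ~14 days) received 200 nmol test compound or parent dye in 0.2 mL i.v. via the tail vein (n=5/group). At the end, FITC-albumin (100 mg/kg i.v.) was given 5 min before sacrifice. Tumor and organs were excised for optical imaging, with tumor ROIs and no background correction.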

U-87MG tumors = experiment: Fluorescence microscopy of U-87MG tumor cryosections; type: in vivo, BALB/c nu/nu mice; conditions: U-87MG tumors excised 24 h after injection
Method in brief: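 U-87MG tumors were excised 24 h after i.v. test compound or parent dye, with FITC-albumin given 5 min before sacrifice to estimate permeability. Tumors were embedded in OCT, fresh-frozen in ice-cold isopentane, and cryosectioned. Probe and FITC distribution were viewed by fluorescence stereomicroscopy.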

[5] = no reference given, cited from earlier work

increase of fluorescence efficiency in Seronorm compared to glucose solution [1]: 5 fold
maximum photoacoustic peak [2]: 800 nm
ex vivo optical imaging, organ distribution [4]: accumulated mainly in liver and kidney
SMILES: CC1(C)C(/C=C/C=C/C=C/C=C2\N(CCCCS(=O)(=O)O)c3ccc4ccccc4c3C2(C)C)=[N+](CCCCS(=O)(=O)[O-])c2ccc3ccccc3c21 [ICG, Indocyanine green]
time of peak photoacoustic signal in tumor post-injection ([3]; 200 nmol i.v. tail vein): 15 min
photoacoustic signal reduction at 60 min compared to 15 min ([3]; 200 nmol i.v.): 70%
microscopic fluorescence distribution in tumor cryosections (U-87MG tumors): only a patchy and weak signal
blood half-life ([5]; in human): 3 to 5 min
photostability [5]: low photostability
solubility in aqueous media [5]: low solubility in aqueous media with strong tendency to form aggregates
